The text below walks through data of ChEMBL document CHEMBL3612047, “Synthesis, antiproliferative activity and possible mechanism of action of novel 2-acetamidobenzamides bearing the 2-phenoxy functionality” (Bioorg Med Chem, 2015).

For orientation: inhibition means the share of the control response that was lost under treatment. Broadly, the GI50 is the concentration giving 50% growth inhibition. Read a high GI50 as lower sensitivity of the cells.

The subject of assay [1] is K562. Nature of the assay: Induction of cell cycle arrest in human K562 cells assessed as accumulation at G0/G1 phase at 10 uM incubated for 48 hrs by propidium iodide staining based flow cytometry (reference value: 56.6%). The assay is classed as functional. Background: A flow cytometer gives signals particle by particle.
Assay [2] deals with K562. The assay is described as follows: Induction of apoptosis in human K562 cells assessed as chromatin condensation at 10 uM incubated for 48 hrs by Hoechst 33342 staining based fluorescence microscopy. The assay is classed as functional, cell-based. The method, boiled down: (§1)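 K562 cells (8 × 10³/well) on poly-D-lysine-coated wells, allowed to adhere overnight. Stained with Hoechst 33342 for 30 min, washed with PBS, resuspended in medium, then treated at 10 μM for 48 h.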

The subject of assay [3] is K562. Nature of the assay: Induction of apoptosis in human K562 cells assessed as nuclear fragmentation at 10 uM incubated for 48 hrs by Hoechst 33342 staining based fluorescence microscopy. The assay is classed as functional, cell-based. Put shortly: as §1
Assay [4] concerns K562. The assay is described as follows: Induction of apoptosis in human K562 cells assessed as reduction in pro-caspase-6 levels at 10 uM incubated for 48 hrs by Western blot method relative to basal level. The assay is classed as functional. The following applies: K562, 48 h. The method, boiled down:
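K562 cells were seeded at 1.5 × 10⁵/well and treated 48 h. Lysate protein was measured by Lowry assay and run on SDS-PAGE. Blots on nitrocellulose were probed with alkaline phosphatase-conjugated antibodies to pro-caspases 3 and 6. Loading was checked by Ponceau red and β-actin immunoblot, with level expressed against basal. Three independent experiments.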
On the technique in general: A western blot detects proteins with antibodies after separation by electrophoresis.

Assay [5] is described as follows: Growth inhibition of human BT549 cells by NCI standard protocol based method. The assay is classed as functional. The following applies: BT-549. Put shortly: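 NCI full 60-cell-line panel, 5-dose assay to the NCI standard protocol. GI₅₀ is the molar concentration inhibiting 50% net cell growth. Mean graph midpoint is averaged over all lines; where the effect is not reached, the highest tested concentration is used.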

Active and inactive are the calls of the source. The calls are words filed in the database; no cut-off is given here.

In the case of `NC(=O)c1cc(I)ccc1NC(=O)COc1ccccc1`, the Activity with K562 [1] is listed as 45.2%. Besides, the outcome with K562 [2] and with K562 [3] was Active. Further, the inhibition at 10 µM with K562 [4] turned out to be 20%.
Compound `COc1cc(NC(=O)COc2ccccc2)c(C(N)=O)cc1OC` gave a GI50 in assay [5] of 770 nM. The Activity with K562 [1] is 39.4%. The result in the assay with K562 [2] and with K562 [3] was Active. For the same compound, the inhibition at 10 µM with K562 [4] is 50%.
